Columns and labels:
[1] = organism: Homo sapiens; experiment: Inhibition of HSP70 in human BT/LapR1.0 cells assessed as potentiation of 1 uM of lapatinib-induced growth inhibition after 72 hrs by measuring coefficient of drug interaction by cell titer-glo based luminescence assay
[2] = test system: BT-474; experiment: Potentiation of lapatinib-induced growth inhibition of human BT474 cells assessed as coefficient of drug interaction after 72 hrs by cell titer-glo based luminescence assay; type: functional
[3] = Growth inhibition of human BT474 cells at 10 uM after 72 hrs by cell titer-glo based luminescence assay; set-up: species or system BT-474; details: read-out: GI
How it was run: (§1)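 Cells were trypsinised and seeded at 5000 cells/well, then cultured 24 h at 37 °C. Compound was added at 10 µM, alone or with 1 µM lapatinib, and incubated 72 h at 37 °C. CellTiter-Glo reagent was added at a volume equal to the medium, followed by 3 min shaking and 10 min at room temperature. Luminescence (ATP) was read and normalised to the blank control group.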

[4] = test system: BT-474; experiment: Potentiation of lapatinib-induced growth inhibition of human BT474 cells at 10 uM after 72 hrs by cell titer-glo based luminescence assay; type: functional; details: BT-474, 72 h, read-out: GI; how it was run: as §1
[5] = Growth inhibition of human BT/LapR1.0 cells at 10 uM after 72 hrs by cell titer-glo based luminescence assay; details: read-out: GI; how it was run: as §1
[6] = organism: Homo sapiens; experiment: Inhibition of HSP70 in human BT/LapR1.0 cells assessed as potentiation of 1 uM of lapatinib-induced growth inhibition at 10 uM after 72 hrs by cell titer-glo based luminescence assay; how it was run: as §1
[7] = molecular target: Chaperone protein DnaK (Escherichia coli) (UniProt P0A6Y8); experiment: Inhibition of Escherichia coli DnaK ATPase activity at 200 uM incubated on shaker for 10 mins followed by 30 mins incubation by malachite green reagent based colorimetric assay

SMILES | Activity [1] | Activity [2] | inhibition at 72 h, 10 µM [3] | inhibition of growth at 10 µM [4] | inhibition at 72 h, 10 µM [5] | growth inhibition (GI) [6] | inhibition [7]
Cc1ccccc1NC(=S)NC(CC(C)C)NC(=O)/C=C/c1ccccc1 (configuration not stated) | < 1 | 0.84 | 9.8% | 81.6% | 12.8% | 23.3% | < 20%
COc1cc(/C=C/C(=O)NC(NC(=S)Nc2cccnc2)C2CC2)cc(OC)c1OC (configuration not stated) | < 1 | <1 | 8.6% | 85.2% | 12.3% | 55.7% | < 20%
COc1cc(/C=C/C(=O)NC(NC(=S)Nc2ccccc2)C(C)(C)C)cc(OC)c1OC (configuration not stated) | < 1 | <1 | 2.2% | 83.2% | 2.9% | 48.8% | < 20%
Cc1ccccc1NC(=S)NC(NC(=O)/C=C/c1ccccc1)C1CC1 (configuration not stated) | < 1 | <1 | 6% | 78.6% | 8.7% | 20% | 65.4%
COc1ccc(NC(=S)NC(NC(=O)/C=C/c2cc(OC)c(OC)c(OC)c2)C(C)C)cc1 (configuration not stated) | < 1 | <1 | 11.5% | 78.5% | 15.4% | 23.4% | < 20%
COc1cc(/C=C/C(=O)NC(CC(C)(C)C)NC(=S)Nc2ccccc2)cc(OC)c1OC (configuration not stated) | < 1 | 0.65 | 19% | 90.9% | 40.9% | 62.3% | 44.1%
Cc1ccccc1NC(=S)NC(NC(=O)/C=C/c1ccccc1)C(C)(C)C (configuration not stated) | < 1 | <1 | 7% | 78.7% | 9.7% | 20.5% | < 20%
COc1cc(/C=C/C(=O)NC(CC(C)C)NC(=S)Nc2ccccn2)cc(OC)c1OC (configuration not stated) | < 1 | <1 | 24.9% | 87.8% | 38.7% | 61% | < 20%
COc1cc(/C=C/C(=O)NC(NC(=S)Nc2ccccn2)C2CC2)cc(OC)c1OC (configuration not stated) | < 1 | <1 | 20.1% | 87.8% | 17.4% | 59.6% | < 20%
COc1cc(/C=C/C(=O)NC(NC(=S)Nc2ccccc2)C2CC2)cc(OC)c1OC (configuration not stated) | < 1 | <1 | 12.2% | 85.2% | 13.7% | 56% | 50.5%
COc1cc(/C=C/C(=O)NC(CC(C)C)NC(=S)NC2CCCCC2)cc(OC)c1OC (configuration not stated) | < 1 | 0.73 | 16.5% | 83.4% | 38.8% | 48.1% | 46.2%
COc1cc(/C=C/C(=O)NC(NC(=S)Nc2ccccc2C)C2CC2)cc(OC)c1OC (configuration not stated) | 0.79 | <1 | 44% | 87.4% | 6.8% | 44.2% | < 20%
COc1cc(/C=C/C(=O)NC(NC(=O)Nc2ccccc2)C(C)C)cc(OC)c1OC (configuration not stated) | < 1 | <1 | 4.8% | 79.1% | 11.4% | 32.8% | 
CC(C)(C)C(NC(=O)/C=C/c1ccccc1)NC(=S)Nc1ccccc1 (configuration not stated) | < 1 | 0.85 | 9.6% | 83.5% | 11.4% | 33% | < 20%
CC(C)C(NC(=O)/C=C/c1ccccc1)NC(=S)NC1CCCCC1 (configuration not stated) | < 1 | <1 | 10.3% | 80.6% | 13.3% | 75.8% | < 20%
COc1cc(/C=C/C(=O)NC(NC(=S)NC2CCCCC2)C(C)(C)C)cc(OC)c1OC (configuration not stated) | 0.86 | 0.56 | 13.5% | 87.3% | 39.8% | 57.8% | 35.8%
CC(C)C(NC(=O)/C=C/c1ccccc1)NC(=S)Nc1ccccc1 (configuration not stated) | < 1 | <1 | 9.4% | 82% | 11.5% | 30% | < 20%
COc1cc(/C=C/C(=O)NC(NC(=S)Nc2ccccc2C)C(C)(C)C)cc(OC)c1OC (configuration not stated) | < 1 | <1 | 8.2% | 81.4% | 9.9% | 30.1% | 50.5%
COc1cc(/C=C/C(=O)NC(CC(C)C)NC(=S)Nc2ccccc2)cc(OC)c1OC (configuration not stated) | < 1 | <1 | 7.3% | 76.6% | 9.4% | 42.2% | 50.4%
Cc1ccccc1NC(=S)NC(CC(C)(C)C)NC(=O)/C=C/c1ccccc1 (configuration not stated) | 0.79 | 0.74 | 18.2% | 84.2% | 18.9% | 41% | 41%
COc1cc(/C=C/C(=O)NC(CC(C)(C)C)NC(=S)Nc2ccccn2)cc(OC)c1OC (configuration not stated) | < 1 | <1 | 25.8% | 88.5% | 31.5% | 65.9% | < 20%
CC(C)CC(NC(=O)/C=C/c1ccccc1)NC(=S)Nc1ccccc1 (configuration not stated) | < 1 | 0.86 | 17.7% | 85% | 13.6% | 36.9% | < 20%
COc1cc(/C=C/C(=O)NC(NC(=O)Nc2ccccn2)C(C)C)cc(OC)c1OC (configuration not stated) | < 1 | <1 | 12.4% | 86.2% | 18.2% | 57.6% | < 20%
COc1cc(/C=C/C(=O)NC(NC(=S)NC2CCCCC2)C(C)C)cc(OC)c1OC (configuration not stated) | 0.8 | 0.82 | 15.3% | 82.2% | 22.6% | 45.7% | < 20%

From ChEMBL document CHEMBL3853294, “Design, synthesis and biological evaluation of novel HSP70 inhibitors: N, N'-disubstituted thiourea derivatives” (Eur J Med Chem, 2016)
